Laboratory results taken from ChEMBL document CHEMBL1125813, “Preparation and anti-HIV activities of aurintricarboxylic acid fractions and analogues: direct correlation of antiviral potency with molecular weight” (J Med Chem, 1991).
Converted amounts (≈) assume the structure as drawn. “And” between values parts separate entries of the source, which are not always exact repeats. Equal entries are not always repeated.

Tests used:
[1] = Compound was tested for percent of OKT4A positive cells stained with normal mouse IgG-FITC at a concentration of 4 ug/mL; assay type: functional
Method in brief: (§1)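 MT-4 cells, 200 000 in 100 µL PBS, exposed to compound for 10–20 s at 20 °C, then stained with anti-OKT4A-FITC for 20 min at 4 °C. Cells washed, fixed in 0.37% formaldehyde and analysed by cytofluorometry. Positive cells are those brighter than control cells stained with normal mouse IgG-FITC, which monitors nonspecific labelling.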

[2] = system: MT4; assay: Inhibitory concentration for cytopathicity of HIV-2 (LAV-2ROD) in MT-4 cells; assay type: functional, cell-based, Homo sapiens
Method in brief: (§2)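 MT-4 cells infected with HIV-1 (HTLV-IIIB) or HIV-2 (LAV-2ROD) at 100–500-fold the dose infecting 50% of cells, then cultured with compound. Protection from cytopathicity gives the IC50 (50% inhibitory concentration). Means of at least three experiments.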

[3] = system: MT4; assay: Inhibitory index for OKT4A mAb binding inhibition in MT-4 cells was determined at a concentration of 20 ug/ml; assay type: functional, Homo sapiens
Method in brief: (§3)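 MT-4 cells, 200 000 in 100 µL PBS, exposed to compound for 10–20 s at 20 °C, stained with anti-OKT4A-FITC for 20 min at 4 °C, washed, formaldehyde-fixed and read by flow cytometry. Index = 1 − (MF with compound − MF IgG-FITC control)/(MF OKT4A only − MF IgG-FITC control), from mean fluorescence intensity.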

[4] = system: MT-4 (human); assay: Inhibitory index of HIV-1 binding to MT-4 cells was determined at a concentration of 25 ug/mL
[5] = system: MT4; assay: Inhibitory index for OKT4A mAb binding inhibition in MT-4 cells was determined at a concentration of 100 ug/ml; assay type: functional, Homo sapiens; method in brief: as §3
[6] = system: HuT78; assay: Compound was tested for reduce the number of gaint cells in HIV-1 infected HUT-78 cells cocultured with MOLT -4 cells; assay type: functional, cell-based, Homo sapiens
Method in brief: (§4)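 HUT-78 cells persistently infected with HIV-1 or HIV-2 cocultured with uninfected MOLT-4 (CD4+) cells alongside compound. Syncytium formation and bystander-cell destruction assessed by flow cytometry. IC50 taken as the concentration cutting giant-cell number by 50%.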

[7] = Compound was tested for percent of OKT4A positive cells stained with normal mouse IgG-FITC at a concentration of 0.16 ug/ml; assay type: functional; method in brief: as §1
[8] = system: CCRF-CEM; assay: Inhibitory concentration for cytopathicity of HIV-1 (HTLV-111B) in CEM cells; assay type: functional, cell-based, Homo sapiens
Method in brief: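 CEM cells infected with HIV-1 (HTLV-IIIB) and cultured with compound. Protection from cytopathicity measured by XTT tetrazolium viability assay. IC50 is the concentration giving 50% inhibition. Means of two to four experiments.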

[9] = Compound was tested for percent of OKT4A positive cells stained with normal mouse IgG-FITC at a concentration of 20 ug/ml; assay type: functional; method in brief: as §1
[10] = Compound was tested for percent of OKT4A positive cells stained with normal mouse IgG-FITC at a concentration of 0.8 ug/ml; assay type: functional; method in brief: as §1
[11] = system: MT4; assay: Inhibitory concentration for cell viability in mock-infected MT-4 cells; assay type: functional, cell-based; settings: Homo sapiens
Method in brief: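 MT-4 cells mock-infected and cultured with compound. Viability measured by MTT tetrazolium colorimetric read-out. Value is the 50% cytotoxic concentration. MT-4 data are means of at least three experiments.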

[12] = system: MT4; assay: Inhibitory concentration for cytopathicity of HIV-1 (HTLV-111B) in MT-4 cells; assay type: functional, cell-based, Homo sapiens; method in brief: as §2
[13] = system: MT4; assay: Inhibitory index for OKT4A mAb binding inhibition in MT-4 cells was determined at a concentration of 0.16 ug/ml; assay type: functional, Homo sapiens; method in brief: as §3
[14] = system: MT4; assay: Inhibitory index for OKT4A mAb binding inhibition in MT-4 cells was determined at a concentration of 0.8 ug/ml; assay type: functional, Homo sapiens; method in brief: as §3
[15] = Compound was tested for percent of OKT4A positive cells stained with normal mouse IgG-FITC at a concentration of 100 ug/ml; assay type: functional; method in brief: as §1
[16] = system: HuT78; assay: Compound was tested for reduce the number of gaint cells in HIV-2 infected HUT-78 cells cocultured with MOLT -4 cells; assay type: functional, cell-based, Homo sapiens; method in brief: as §4
[17] = system: MT4; assay: Inhibitory index for OKT4A mAb binding inhibition in MT-4 cells was determined at a concentration of 4 ug/ml; assay type: functional, Homo sapiens; method in brief: as §3

Structure (SMILES): O=C(O)C1=CC(=C(c2ccc(O)c(C(=O)O)c2)c2ccc(O)c(C(=O)O)c2)C=CC1=O [AURINTRICARBOXYLIC ACID]
- Activity [1]: 9.2
- IC50 ([2]; Homo sapiens, MT4, read-out: IC50): 0.85 µg/mL (≈ 2.01 µM)
- IC50 ([2]; mt4): 1.3 µg/mL (≈ 3.08 µM)
- Activity [3]: 0.98
- Inhibitory index [4]: 0.99
- Activity [5]: 0.97
- IC50 [6]: 4 µg/mL (≈ 9.47 µM)
- Activity [7]: 99.5
- IC50 ([8]; Homo sapiens, CCRF-CEM, read-out: IC50): 2.1 µg/mL (≈ 4.97 µM)
- IC50 ([8]; ccrf-cem): 1.2 µg/mL (≈ 2.84 µM)
- Activity [9]: 1.8
- Activity [10]: 99.2
- IC50 [11]: 280 µg/mL (≈ 663 µM)
- IC50 [12]: 1.1 µg/mL and 0.5 µg/mL
- Activity [13]: 0
- Activity [14]: 0.26
- Activity [15]: 2.7
- IC50 ([16]; Homo sapiens, HuT78, read-out: IC50): 4 µg/mL (≈ 9.47 µM)
- IC50 ([16]; hut78): 4 µg/mL (≈ 9.47 µM)
- Activity [17]: 0.91
